Measurements published in ChEMBL document CHEMBL3525963, “Tissue distribution and elimination of [14C]apixaban in rats” (Drug Metab Dispos, 2011).

Legend:
Conditions in all cases: in vivo
Brain [1] = assay: Biodistribution in pregnant Sprague-Dawley rat brain at 5 mg/kg, po administered as single dose measured after 8 hrs; assay type: ADME, organism-based; parameters: dose 5 mg/kg, dosed compound name [14C]-apixaban, route oral
Rattus norvegicus [2] = assay: Biodistribution in pregnant Sprague-Dawley rat bone marrow at 5 mg/kg, po administered as single dose measured after 8 hrs; assay type: ADME, organism-based; parameters: dose 5 mg/kg, dosed compound name [14C]-apixaban, route oral
Rattus norvegicus [3] = assay: Biodistribution in fetal blood of pregnant Sprague-Dawley rat at 5 mg/kg, po administered as single dose measured after 4 hrs; assay type: ADME, organism-based; parameters: dose 5 mg/kg, dosed compound name [14C]-apixaban, route oral
Procedure, shortened: (§1)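 Pregnant rats, 270-319 g and fasted overnight, received [14C]apixaban by oral gavage at 100 μCi/kg in 0.5% Tween 80/Labrafil. One dam per time point was euthanized and frozen in hexane/dry ice. Fetal tissue radioactivity was measured by QWBA on 40 µm sagittal sections calibrated with [14C]glucose standards. Values are in µg eq/g, with LLOQ 0.037 μg eq/g.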

Blood [4] = assay: Biodistribution in male Sprague-Dawley rat blood at 5 mg/kg, po administered as single dose measured after 1 hr; assay type: ADME, organism-based; parameters: dose 5 mg/kg, dosed compound name [14C]-apixaban, route oral
Procedure, shortened: (§2)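 [¹⁴C]Apixaban given by oral gavage at 5 mg/kg (100 μCi/kg) in 0.5% Tween 80 in Labrafil (1.0 mg/mL dosing solution) to rats fasted overnight through 4 h post-dose. One rat per time point; carcass frozen in hexane/dry ice. Quantitative whole-body autoradiography used 40 µm sagittal sections and a phosphor imaging plate calibrated with [¹⁴C]glucose standards (0.001–6.5 μCi/g). Read-out in µg eq apixaban/g; LLOQ 0.037 μg eq/g.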

Rattus norvegicus [5] = assay: Biodistribution in fetal liver of pregnant Sprague-Dawley rat at 5 mg/kg, po administered as single dose measured after 0.5 hrs; assay type: ADME, organism-based; parameters: dose 5 mg/kg, dosed compound name [14C]-apixaban, route oral; procedure, shortened: as §1
Brain [6] = assay: Biodistribution in female Sprague-Dawley rat brain at 5 mg/kg, po administered as single dose measured after 0.5 hrs; assay type: ADME, organism-based; parameters: dose 5 mg/kg, dosed compound name [14C]-apixaban, route oral
Procedure, shortened: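 [14C]Apixaban (1.0 mg/mL, 20 μCi/mL in 0.5% Tween 80 in Labrafil) given as a single oral gavage of 5 mg/kg (100 μCi/kg) to fasted female SD rats, one rat per time point. Carcasses were frozen in hexane/dry ice and cut into 40 µm sagittal sections for QWBA against [14C]glucose standards. Brain radioactivity is reported as µg eq/g, with LLOQ 0.037 µg eq/g.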

Lung = assay: Biodistribution in female Sprague-Dawley rat lung at 5 mg/kg, po administered as single dose measured after 0.5 hrs; assay type: ADME, organism-based; parameters: dose 5 mg/kg, dosed compound name [14C]-apixaban, route oral; procedure, shortened: as §2
Pancreas [7] = assay: Biodistribution in female Sprague-Dawley rat pancreas at 5 mg/kg, po administered as single dose measured after 4 hrs; assay type: ADME, organism-based; parameters: dose 5 mg/kg, dosed compound name [14C]-apixaban, route oral; procedure, shortened: as §2
Blood [8] = assay: Biodistribution in pregnant Sprague-Dawley rat blood at 5 mg/kg, po administered as single dose measured after 48 hrs; assay type: ADME, organism-based; parameters: dose 5 mg/kg, dosed compound name [14C]-apixaban, route oral
Procedure, shortened: (§3)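 Fasted pregnant SD rats (n=6, 270-319 g) each received one oral gavage dose of [14C]apixaban, 5 mg/kg (100 μCi/kg), in 0.5% Tween 80/Labrafil. One rat was killed at each of 0.5, 1, 4, 8, 24 and 48 h. Carcasses were frozen in hexane/dry ice, cut into 40 µm sagittal sections, exposed to phosphor plates and quantified against [14C]glucose standards as µg eq/g. LLOQ was 0.037 µg eq/g.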

Rattus norvegicus [9] = assay: Biodistribution in pregnant Sprague-Dawley rat brown fat at 5 mg/kg, po administered as single dose measured after 24 hrs; assay type: ADME, organism-based, Brown adipose tissue; parameters: dose 5 mg/kg, dosed compound name [14C]-apixaban, route oral; procedure, shortened: as §3
Spleen = assay: Biodistribution in female Sprague-Dawley rat spleen at 5 mg/kg, po administered as single dose measured after 8 hrs; assay type: ADME, organism-based; parameters: dose 5 mg/kg, dosed compound name [14C]-apixaban, route oral; procedure, shortened: as §2
Thymus = assay: Biodistribution in male Sprague-Dawley rat thymus at 5 mg/kg, po administered as single dose measured after 4 hrs; assay type: ADME, organism-based; parameters: dose 5 mg/kg, dosed compound name [14C]-apixaban, route oral
Pancreas [10] = assay: Biodistribution in pregnant Sprague-Dawley rat pancreas at 5 mg/kg, po administered as single dose measured after 8 hrs; assay type: ADME, organism-based; parameters: dose 5 mg/kg, dosed compound name [14C]-apixaban, route oral
Procedure, shortened: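 Pregnant SD rats (270-319 g) were fasted overnight and given one oral gavage of 5 mg/kg (100 μCi/kg) in 0.5% Tween 80 in Labrafil. One rat was euthanized per time point (0.5, 1, 4, 8, 24, 48 h) and the carcass frozen. 40 µm sagittal sections were phosphor-imaged against [14C]glucose standards and results reported as µg eq/g; LLOQ 0.037 µg eq/g.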

Blood [11] = assay: AUC (0 to infinity) in lactating Sprague-Dawley rat blood at 5 mg/kg, po administered as single dose; assay type: ADME, organism-based; parameters: time infinity, dose 5 mg/kg, dosed compound name [14C]-apixaban, route oral
Plasma = assay: AUC (0 to infinity) in lactating Sprague-Dawley rat plasma at 5 mg/kg, po administered as single dose; assay type: ADME, organism-based; parameters: time infinity, dose 5 mg/kg, dosed compound name [14C]-apixaban, route oral
Procedure, shortened: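 Fasted lactating SD rats received 5 mg/kg [14C]apixaban orally (formulation 5.0 mg/mL, 20 μCi/mL). Oxytocin was injected subcutaneously 15 min before collection, and 1 mL milk was taken under anesthesia by milking machine. Sampling was predose and at 0.5–24 h, 3 rats per time point. Plasma was obtained at 1300g for 10 min. Duplicate 50–100 µL aliquots were counted by LSC for 10 min. AUC was calculated in WinNonlin.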

## COc1ccc(-n2nc(C(N)=O)c3c2C(=O)N(c2ccc(N4CCCC[14C]4=O)cc2)CC3)cc1
Brain [1]
  Radiolabel recovery: < 0.037 ugequiv/g
Rattus norvegicus [2]
  Radiolabel recovery: 0.06 ugequiv/g
Rattus norvegicus [3]
  Radiolabel recovery: 0.51 ugequiv/g
Blood [4]
  Radiolabel recovery: 1.18 ugequiv/g
Rattus norvegicus [5]
  Radiolabel recovery: 0.16 ugequiv/g
Brain [6]
  Radiolabel recovery: < 0.037 ugequiv/g
Lung
  Radiolabel recovery: 0.43 ugequiv/g
Pancreas [7]
  Radiolabel recovery: 0.55 ugequiv/g
Blood [8]
  Radiolabel recovery: Not detected assumed BLQ
Rattus norvegicus [9]
  Radiolabel recovery: Not detected assumed BLQ
Spleen
  Radiolabel recovery: 0.13 ugequiv/g
Thymus
  Radiolabel recovery: 0.23 ugequiv/g
Pancreas [10]
  Radiolabel recovery: 0.09 ugequiv/g
Blood [11]
  AUC: 1960 ngequiv.hr/g
Plasma
  AUC: 3470 ngequiv.hr/g
